According to ChEMBL document CHEMBL4699493, “Development of Bis-cyclic Imidazolidine-4-one Derivatives as Potent Antibacterial Agents” (J Med Chem, 2020):
Converted amounts (≈) assume the structure as drawn. The source made the active and inactive calls. The calls are words filed in the database; no cut-off is given here.

Experiments:
Cell membrane [1] = assay: Induction of cell membrane depolarization in Escherichia coli ATCC 25922 assessed as increase in fluorescence intensity measured after 30 mins by DiSC3 staining based fluorescence spectroscopic technique; type: subcellular
Outline: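 Mid-log E. coli washed in 5 mM HEPES/5 mM glucose and resuspended in HEPES/glucose/100 mM KCl to OD600 about 0.05. DiSC3(5) added (8 μL of a 10 μM solution per 200 μL). Fluorescence (ex 622 nm, em 670 nm) read at room temperature for 30 min, then compound added at 0.5, 1, 2 and 4 × MIC and monitoring continued. Controls: untreated and 1% Triton X-100. Three repeats in duplicate.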

Cell membrane [2] = assay: Induction of cell membrane disruption in Escherichia coli ATCC 25922 at 2 times MIC after 2 hrs by transmission electron microscopic analysis; type: subcellular
Outline: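 Bacteria at 10^6 CFU/mL treated with compound at 2 × MIC for 2 h at 37 °C; untreated controls included. Cells pelleted, washed three times in PBS, resuspended in deionized water, dropped onto grids, blotted, vacuum-dried at 50 °C for 30 s, and imaged by TEM.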

Escherichia coli [3] = assay: Bactericidal activity against Escherichia coli ATCC 25922 at 24 to 48 microg/ml measured after 30 mins by time kill assay; type: functional, organism-based; settings: dose microg/ml 24-48, time 30.0 min
Outline: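 Mid-log bacteria at 10^6 CFU/mL incubated with compound (12, 24, 48 μg/mL) at 37 °C for 10, 30, 60, 120 min; untreated control. Mixtures diluted 10^4-fold, plated on TSB agar, incubated 20 h at 37 °C, colonies counted and plotted against time. Three repeats.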

HeLa = assay: Cytotoxicity against human HeLa cells after 24 hrs by MTT assay; type: cell-based
Outline: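 HeLa cells seeded at 5 × 10^3 cells/well, attached 24 h at 37 °C, 5% CO2, then exposed to a range of compound concentrations in growth medium for 24 h. Viability read with CCK-8 reagent, absorbance at 490 nm after 1 h. Triplicate wells, three repeats.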

Klebsiella pneumoniae = assay: Antibacterial activity against Klebsiella pneumoniae ATCC 13383 in presence of monovalent Na+ and K+; type: functional
Outline: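 MIC by the standard broth dilution method, in medium made by dissolving TSB powder in 1× PBS (7.5 g per 250 mL), autoclaved, to supply Na+ and K+. Inoculum of log-phase bacteria at 10^6 CFU/mL. MIC = lowest concentration completely inhibiting growth.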

Staphylococcus aureus = assay: Bactericidal activity against methicillin-resistant Staphylococcus aureus ATCC 33591 at 24 to 48 microg/ml measured upto 60 mins by time kill assay; type: functional, organism-based; settings: dose microg/ml 24-48, time min <=60
Outline: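 Mid-log MRSA (overnight culture in TSB at 37 °C with shaking, then 6 h subculture) at 10^6 CFU/mL was exposed to 6, 12, 24 or 48 μg/mL at 37 °C for 10, 30, 60 and 120 min. Samples were diluted 10^2-fold, plated on TSB agar, incubated 20 h at 37 °C, and colonies counted. Untreated control; three repeats.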

Escherichia coli [4] = assay: Antibiofilm activity against Escherichia coli ATCC 25922 assessed as reduction in biofilm formation at 3 ug/ml measured after 2 days by crystal violet staining based assay; type: functional; settings: ATCC 25922, 48 h, time 2 day
Outline: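 Mid-log E. coli (overnight culture, then 6 h subculture at 37 °C) set up with compound in TSB as in the MIC assay and incubated 2 days. Wells washed with DI water, stained with 0.1% crystal violet for 15 min, washed, dried, and dye solubilized in 30% acetic acid for 15 min. OD595 normalized to untreated control. Ciprofloxacin as comparator. Triplicate, mean ± STDEV.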

Escherichia coli [5] = assay: Antibacterial activity against Escherichia coli ATCC 25922; type: functional
Outline: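 Broth microdilution in TSB. Stocks at 5 mg/mL in DMSO diluted with TSB to 100 μg/mL, then serially diluted; highest test concentration 25 μg/mL. Bacteria grown 16 h, subcultured 6 h to log phase, adjusted to 10^6 CFU/mL by OD600. MIC = lowest concentration giving complete growth inhibition. At least three repeats, each in duplicate.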

Cell membrane [6] = assay: Induction of inner membrane permeabilization in Escherichia coli ATCC 25922 at 2 times MIC measured for 12 mins by propidium iodide staining based fluorescence microscopic analysis; type: functional, subcellular
Outline: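 Mid-log bacteria pelleted at 1000g, washed three times in 5 mM HEPES/5 mM glucose, and resuspended to 10^6 CFU/mL. PI added (50 μL of a 10 μM solution to 150 μL of cells). Fluorescence (ex 535 nm, em 617 nm) read every 2 min for about 8 min, then compound added and reading continued for 12 min. Water added as the no-drug control. Three repeats.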

CCCCCCCCCC(=O)N[C@@H](CCCCN)CN1CC(=O)N(c2ccc(N3CN(C[C@H](CCCCN)NC(=O)CCCCCCCCC)CC3=O)cc2)C1
Activity (Cell membrane [1]): Dose-dependent effect | Activity (Cell membrane [2]): Active | Activity (Escherichia coli [3]): Active | IC50 (HeLa): 74.8 µg/mL (≈ 95.5 µM) | MIC (Klebsiella pneumoniae): 7 µg/mL | Activity (Staphylococcus aureus): Active | inhibition at 3 µg/mL (Escherichia coli [4]): > 50% | MIC (Escherichia coli [5]): 5 µg/mL (≈ 6.38 µM) | Activity (Cell membrane [6]): Active
